The values that follow come from paper PMC5909815 (Nature chemical biology, 2017).

For data set [1], the system named is H1155 cells. Put plainly: cell viability, combination of inhibitors with paclitaxel. The format is cell-based.
In data set [2] the test system is multiple cell lines (H650, H1155, H23). Briefly: relative cell counts after treatment with selective inhibitors. As to conditions: 72 h. In kind it is cell-based. A digest of the protocol:
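Cells were treated 72 h with test inhibitors at 1.5 μM (20 μM for FMK and SL0101), diluted from 10 mM DMSO stocks in complete RPMI. Viable cells were counted in triplicate by trypan blue exclusion on a hemocytometer. Data are biological triplicates each in technical triplicate, reported as median ± SD relative counts.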

For data set [3], the target named is EML4-ALK (Homo sapiens, UniProt Q9HC35+Q9UM73). Put plainly: c-ceritinib pulldown. In kind it is binding. As to conditions: immobilized compound, cell lysate.
For data set [4], the target named is ALK (Homo sapiens, UniProt Q9UM73). Briefly: in vitro kinase assay. The format is biochemical. The method in brief:
(§1)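 Biochemical kinase IC50s were determined by two contract providers. One used a 10-dose 3-fold serial dilution from 20 μM and the other a 9-dose 3-fold dilution from 20 μM, each in technical duplicate. Reported values are the mean of the combined datasets.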

Data set [5] relates to ALK-negative NSCLC cell lines (most sensitive cells). Put plainly: CellTiter-Glo cell viability, dose-response curves. The format is cell-based. (Cellular ATP, detected with luciferase, serves as a proxy for viable cell number.)
Data set [6] relates to autophosphorylation of FAK1 in H23 cells. Briefly: Western blot, FAK1 autophosphorylation. As to conditions: 3 h. The format is cell-based. The method in brief:
(§2)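 H23 cells were treated for 3 h with test compounds: FMK at 20 μM, OSI-906 and PF-573228 at 1.5 μM. Target phosphorylation and downstream signals were read by western blot with HRP-conjugated secondary antibodies; n = 3.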

In data set [7] the target is mTOR (Homo sapiens, UniProt P42345). Put plainly: in vitro kinase assay. In kind it is biochemical. As to conditions: at 1.5 μM.
In data set [8] the test system is phosphorylation of YB1 at S102. Briefly: Immunoblot, YB1 phosphorylation. In kind it is cell-based. As to conditions: 3 h treatment. The method in brief:
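YB1 phosphorylation was read by immunoblot after 3 h treatment: FMK 20 μM, OSI-906 1.5 μM, PF-573228 1.5 μM. Lysis was in NP40/Tris pH 7.5/glycerol/MgCl₂/NaCl buffer with phosphatase and protease inhibitors. Detection used HRP-conjugated anti-rabbit or anti-mouse secondaries.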
For orientation: A western blot detects proteins with antibodies after separation by electrophoresis.

The test system of data set [9] is phosphorylation of RPS6 at S235/236. Put plainly: Immunoblot, RPS6 phosphorylation. The format is cell-based.
In data set [10] the test system is H460 cells. Briefly: cell viability, combination with paclitaxel. In kind it is cell-based.
Data set [11] relates to FAK1 and RSK1/2. Briefly: c-ceritinib pulldown competition with free ceritinib. In kind it is binding. As to conditions: 20 μM unmodified ceritinib, H650 cell lysate.
Data set [12] has as its system RSK1/2 S380/S386 autophosphorylation in H23 cells. Put plainly: Western blot, RSK1/2 autophosphorylation. In kind it is cell-based. As to conditions: 3 h. The method in brief: as §2
Data set [13] concerns ERK1/2. Put plainly: in vitro kinase assay. The format is biochemical. As to conditions: at 1.5 μM.
The target of data set [14] is AMPKα1 (Homo sapiens, UniProt Q13131). Briefly: in vitro kinase assay. The format is biochemical. A digest of the protocol:
as §1

Data set [15] has as its system NRAS-mutant H1299 LCLC cells. Put plainly: cell viability, combination with paclitaxel. The format is cell-based.
The subject of data set [16] is H650 and H1155 cells. Put plainly: cell viability, combination with paclitaxel. The format is cell-based. As to conditions: 72 h. The method in brief:
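Cells were plated at 1000 cells/well in 384-well format and dosed 24 h later with test compound alone or with the partner agent, each diluted in culture medium. After 72 h, viability was read by CellTiter-Glo luminescence (n = 3). Dose-response curves were fitted, and combination effects were scored by the Bliss model or by the Chou-Talalay combination index.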

Data set [17] concerns H460 cells. Briefly: clonogenic assay, combination with paclitaxel. The format is cell-based. As to conditions: 7 days.
Data set [18] has as its target RSK1/2 C-terminal kinase domain (CTKD). Briefly: cross-competition pulldown with NTKD or CTKD inhibitors. In kind it is binding. As to conditions: H650 lysate ± 20 μM BI-D1870 or FMK.
Data set [19] concerns NSCLC cell lines (KRAS-mutant H650, H1155 and H23 cells). Briefly: phenotypic drug screen, cell viability. The format is cell-based. As to conditions: 72 h, 2.5 μM; ALK-negative lines. A digest of the protocol: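 Phenotypic screen: 240 compounds were tested across 20 NSCLC cell lines, seeded 1000 cells/well in 384-well plates and treated 24 h later. Compounds were diluted from 10 mM DMSO stocks in complete RPMI to final 0.5 μM and 2.5 μM for 72 h in biological duplicate. Viability was read by CellTiter-Glo luminescence and profiles were grouped by unsupervised hierarchical clustering.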

The subject of data set [20] is AKT phosphorylation in H23 cells. Briefly: Western blot, AKT phosphorylation. In kind it is cell-based. As to conditions: 3 h. A digest of the protocol: as §2
Data set [21] deals with PDX tumor models with high pFAK1 staining (PDX1, PDX2, PDX3). Put plainly: ex vivo soft-agar 3D clonogenic assay, combination with paclitaxel. In kind it is cell-based. As to conditions: particularly at low drug concentrations.
Data set [22] concerns ERK phosphorylation in H23 cells. Briefly: Western blot, ERK phosphorylation. The format is cell-based. As to conditions: 3 h. The method in brief:
as §2

Data set [23] concerns H1155 cells. Put plainly: apoptosis by cleaved caspase 3/7 and PARP1. As to conditions: for apoptosis, single drug: single drug treatment. The format is cell-based.
Data set [24] deals with FER (Homo sapiens, UniProt P16591). Put plainly: in vitro kinase assay. The format is biochemical.
For data set [25], the system named is NSCLC cells. Briefly: cell cycle analysis by flow cytometry. In kind it is cell-based. The method in brief: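 Cell cycle: after incubation, cells were harvested, fixed in 70% cold ethanol and held at −20°C. They were then washed in PBS and stained with 1 μg/mL DAPI in 0.1% Triton X-100/PBS. DNA content was measured by flow cytometry and cell-cycle phases were modelled from the histograms.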
On the technique in general: Flow cytometry measures light scatter and fluorescence of single cells or particles in a stream.

The conditions of data set [26]: patient plasma; cited from earlier work.

Broadly, the IC50 is the point on the concentration scale where inhibition reaches its midpoint. As usually defined, the viability is a per cent measure of how many cells are alive, often set against a control.

Chain of AMPKα1 (Q13131 whole entry): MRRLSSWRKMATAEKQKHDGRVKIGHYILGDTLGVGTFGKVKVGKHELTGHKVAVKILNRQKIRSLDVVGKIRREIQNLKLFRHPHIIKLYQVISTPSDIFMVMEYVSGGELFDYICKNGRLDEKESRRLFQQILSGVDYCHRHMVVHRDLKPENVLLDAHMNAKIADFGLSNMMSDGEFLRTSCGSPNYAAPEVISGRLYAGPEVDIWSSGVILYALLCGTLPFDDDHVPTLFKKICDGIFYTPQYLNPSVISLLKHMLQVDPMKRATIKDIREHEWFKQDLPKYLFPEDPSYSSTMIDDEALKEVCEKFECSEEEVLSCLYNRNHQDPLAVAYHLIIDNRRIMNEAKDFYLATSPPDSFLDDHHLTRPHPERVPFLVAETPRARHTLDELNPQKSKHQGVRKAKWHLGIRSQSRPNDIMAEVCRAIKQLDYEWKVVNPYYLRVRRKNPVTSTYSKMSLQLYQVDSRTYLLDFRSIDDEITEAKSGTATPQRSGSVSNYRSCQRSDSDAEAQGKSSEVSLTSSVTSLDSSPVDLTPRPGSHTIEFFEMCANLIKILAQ
Chain of AMPKα1 (Q9Y478 whole entry partner): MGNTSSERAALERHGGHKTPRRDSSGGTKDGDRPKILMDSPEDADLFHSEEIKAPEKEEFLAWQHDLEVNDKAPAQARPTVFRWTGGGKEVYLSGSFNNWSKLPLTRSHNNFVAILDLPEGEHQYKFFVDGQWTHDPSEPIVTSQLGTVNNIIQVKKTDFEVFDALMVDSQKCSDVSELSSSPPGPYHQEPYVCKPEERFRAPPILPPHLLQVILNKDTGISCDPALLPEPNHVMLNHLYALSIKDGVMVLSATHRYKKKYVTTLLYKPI
Chain of AMPKα1 (P54619 whole entry partner): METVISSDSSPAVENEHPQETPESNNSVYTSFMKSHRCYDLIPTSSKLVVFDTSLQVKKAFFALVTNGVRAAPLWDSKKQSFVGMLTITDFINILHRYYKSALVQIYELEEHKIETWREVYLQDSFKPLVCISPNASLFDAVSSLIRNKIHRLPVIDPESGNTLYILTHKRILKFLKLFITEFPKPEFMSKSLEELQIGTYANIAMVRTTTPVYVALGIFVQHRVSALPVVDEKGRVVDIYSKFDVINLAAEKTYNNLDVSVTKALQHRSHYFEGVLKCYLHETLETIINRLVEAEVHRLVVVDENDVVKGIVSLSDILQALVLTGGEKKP
Chain of ALK (Q9UM73 19-1620): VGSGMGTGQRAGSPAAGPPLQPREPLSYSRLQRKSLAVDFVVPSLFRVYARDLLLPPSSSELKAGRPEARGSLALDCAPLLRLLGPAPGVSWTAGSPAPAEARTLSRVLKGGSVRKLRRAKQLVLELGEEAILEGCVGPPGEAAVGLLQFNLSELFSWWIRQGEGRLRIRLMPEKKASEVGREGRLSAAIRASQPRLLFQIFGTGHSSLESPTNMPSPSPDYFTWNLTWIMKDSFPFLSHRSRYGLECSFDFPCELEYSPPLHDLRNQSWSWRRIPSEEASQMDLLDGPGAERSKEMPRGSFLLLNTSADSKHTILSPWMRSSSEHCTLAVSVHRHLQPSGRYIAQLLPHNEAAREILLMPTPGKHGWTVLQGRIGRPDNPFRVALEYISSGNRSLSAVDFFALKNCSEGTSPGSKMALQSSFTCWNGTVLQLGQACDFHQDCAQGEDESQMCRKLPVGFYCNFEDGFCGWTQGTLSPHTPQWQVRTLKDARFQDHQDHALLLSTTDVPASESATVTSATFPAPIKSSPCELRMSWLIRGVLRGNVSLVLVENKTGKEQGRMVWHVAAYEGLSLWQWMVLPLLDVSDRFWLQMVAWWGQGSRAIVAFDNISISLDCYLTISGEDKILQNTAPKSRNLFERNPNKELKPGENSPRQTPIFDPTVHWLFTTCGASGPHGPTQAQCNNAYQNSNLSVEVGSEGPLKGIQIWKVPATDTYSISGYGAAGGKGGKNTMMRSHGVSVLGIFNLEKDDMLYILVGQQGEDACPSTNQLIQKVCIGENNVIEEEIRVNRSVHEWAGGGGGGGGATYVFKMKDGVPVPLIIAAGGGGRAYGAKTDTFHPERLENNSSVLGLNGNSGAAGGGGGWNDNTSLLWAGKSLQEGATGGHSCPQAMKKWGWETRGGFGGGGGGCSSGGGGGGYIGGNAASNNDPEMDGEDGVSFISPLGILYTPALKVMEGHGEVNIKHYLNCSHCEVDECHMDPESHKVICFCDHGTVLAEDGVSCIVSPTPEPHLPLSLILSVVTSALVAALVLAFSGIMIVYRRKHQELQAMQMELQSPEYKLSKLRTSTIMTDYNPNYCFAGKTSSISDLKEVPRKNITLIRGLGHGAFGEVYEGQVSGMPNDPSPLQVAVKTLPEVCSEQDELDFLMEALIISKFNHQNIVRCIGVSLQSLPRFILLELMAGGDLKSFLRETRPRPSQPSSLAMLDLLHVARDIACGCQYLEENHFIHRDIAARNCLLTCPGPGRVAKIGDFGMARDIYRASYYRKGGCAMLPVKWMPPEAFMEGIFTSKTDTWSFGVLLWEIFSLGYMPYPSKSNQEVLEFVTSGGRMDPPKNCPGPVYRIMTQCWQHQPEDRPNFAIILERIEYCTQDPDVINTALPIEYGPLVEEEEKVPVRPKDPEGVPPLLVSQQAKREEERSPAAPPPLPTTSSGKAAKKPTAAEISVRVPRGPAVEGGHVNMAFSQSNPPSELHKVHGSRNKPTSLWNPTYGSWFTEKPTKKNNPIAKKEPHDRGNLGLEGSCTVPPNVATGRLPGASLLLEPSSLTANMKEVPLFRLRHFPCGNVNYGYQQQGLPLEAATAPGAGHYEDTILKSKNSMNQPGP
Chain of FER (P16591 whole entry): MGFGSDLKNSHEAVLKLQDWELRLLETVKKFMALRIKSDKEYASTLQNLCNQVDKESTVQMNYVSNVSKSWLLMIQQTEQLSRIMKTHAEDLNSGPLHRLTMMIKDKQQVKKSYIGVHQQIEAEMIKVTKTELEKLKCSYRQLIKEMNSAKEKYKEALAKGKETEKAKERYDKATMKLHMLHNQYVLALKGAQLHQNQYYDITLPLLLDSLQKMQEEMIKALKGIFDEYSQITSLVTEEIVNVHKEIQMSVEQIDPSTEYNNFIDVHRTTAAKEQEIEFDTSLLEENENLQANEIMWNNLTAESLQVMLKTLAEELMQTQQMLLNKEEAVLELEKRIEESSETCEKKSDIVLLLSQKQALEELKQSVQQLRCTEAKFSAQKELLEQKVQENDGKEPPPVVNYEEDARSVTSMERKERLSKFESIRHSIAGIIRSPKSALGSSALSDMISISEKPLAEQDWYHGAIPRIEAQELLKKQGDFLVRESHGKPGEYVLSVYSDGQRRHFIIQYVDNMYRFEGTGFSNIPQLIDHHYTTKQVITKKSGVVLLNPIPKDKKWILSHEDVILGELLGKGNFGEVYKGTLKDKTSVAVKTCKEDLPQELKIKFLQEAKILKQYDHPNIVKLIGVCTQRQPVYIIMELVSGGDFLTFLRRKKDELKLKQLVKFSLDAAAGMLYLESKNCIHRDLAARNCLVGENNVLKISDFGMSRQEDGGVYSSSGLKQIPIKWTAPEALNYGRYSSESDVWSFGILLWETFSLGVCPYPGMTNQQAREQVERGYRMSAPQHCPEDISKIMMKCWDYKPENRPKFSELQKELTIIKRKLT

As to `CNC(=O)c1ccccc1Nc1nc(Nc2ccc3c(c2OC)CCC[C@H](N2CCN(CCO)CC2)C3)ncc1Cl` [CEP-37440], in data set [1], the synergy with paclitaxel entry is given as “strongly synergized”.

Take `Cc1ccc(-c2c(C(=O)CF)n(CCCO)c3ncnc(N)c23)cc1` [FMK]: the “effect on viability, single agent” value in data set [2] (20 μM) is reported as “little effect”.

As to `C[C@]1(O)C[C@@H](c2nc(-c3ccc4ccc(-c5ccccc5)nc4c3)c3c(N)nccn32)C1` [OSI-906], the “effect on viability, single agent” value in [2] (1.5 μM) is on record as “little effect”.

For the compound `CS(=O)(=O)c1cccc(CNc2nc(Nc3ccc4c(c3)CCC(=O)N4)ncc2C(F)(F)F)c1` [PF-573228], the “effect on viability, single agent” value in data set [2] (1.5 μM) was “little effect”.

For `CC(=O)O[C@@H]1[C@@H](OC(C)=O)[C@@H](O)[C@H](Oc2c(-c3ccc(O)cc3)oc3cc(O)cc(O)c3c2=O)O[C@H]1C` [SL0101], in data set [2] (20 μM), the “effect on viability, single agent” value is given as “little effect”.

Regarding `Cc1cc(Nc2ncc(Cl)c(Nc3ccccc3S(=O)(=O)C(C)C)n2)c(OC(C)C)cc1C1CCN(CCCN)CC1` [c-ceritinib], in data set [3], the “binding of EML4-ALK” value is on record as “ability to bind”. Further, the ALK inhibition result in [4] was “Activity was confirmed”.

Regarding `Cc1cc(Nc2ncc(Cl)c(Nc3ccccc3S(=O)(=O)C(C)C)n2)c(OC(C)C)cc1C1CCNCC1` [ceritinib, 5-Chloro-N2-(2-isopropoxy-5-methyl-4-(piperidin-4-yl)phenyl)-N4-(2-(isopropylsulfonyl)phenyl)pyrimidine-2,4-diamine], the half-maximal inhibitory concentration (IC50) in data set [5] (72 h, read-out: IC50, inhibition of viability) is 1000 to 2000 nM; in [14], 2500 nM; in data set [24] it was 5 nM. Moreover, the viability at 4 µM in data set [5] (read-out: Emax, viability) was determined as 0%. Also, in data set [6], the “effect on autophosphorylation of FAK1” value was “reduced”. In addition, the inhibition result in [7] and in data set [13] was “not significantly inhibited” throughout. Besides, the “effect on YB1 S102 phosphorylation” value in [8] is “inhibited”. For the same compound, in data set [9], the “effect on RPS6 S235/236 phosphorylation” value is “inhibited”. The “synergy, CI values” in data set [10] was “highly synergistic”. For the same compound, in [11], the “competition from the affinity matrix” value is given as “competed away”. In addition, the “effect on RSK1/2 S380/S386 autophosphorylation” value in data set [12] is reported as “inhibited”. Also, the synergy with paclitaxel entry in data set [1] is reported as “pronounced synergy”. Also, in data set [15], the response to combination entry is listed as “strong response”. The “synergy, Bliss model of independence” value in [16] is “substantial synergy”. Moreover, the “combination effect, clonogenic assay” value in data set [17] is “pronounced combination effects”. Also, the kinase domain bound entry in data set [18] is recorded as “binds to the CTKD”. Further, in data set [19], the “activity in viability screen” value was “specific ALK-independent activity”. Further, in data set [20], the “effect on AKT phosphorylation” value is listed as “reduced”. Also, the “synergy (Bliss), 3D ex vivo culture” value in data set [21] is reported as “pronounced synergy”. The “effect on ERK phosphorylation” value in data set [22] was “only minor effects”. For the same compound, the “apoptosis, combination” value in data set [23] (ceritinib combined with paclitaxel) is reported as “significant increase in apoptosis”. For the same compound, in data set [23], the “apoptosis, single drug” value was “no effect”. Further, in [25], the cell cycle effect result is “G1 cell cycle arrest”. In addition, the clinical plasma concentrations in data set [26] is 1.4 to 2.3 µM.

In the case of `c1cc(-c2cnn3cc(-c4ccc(OCCN5CCCCC5)cc4)cnc23)ccn1` [compound C], in data set [1], the synergy with paclitaxel entry is listed as “did not synergize”.

`CC(=O)O[C@H]1C(=O)[C@@]2(C)[C@H]([C@H](OC(=O)c3ccccc3)[C@]3(O)C[C@H](OC(=O)[C@H](O)[C@@H](NC(=O)c4ccccc4)c4ccccc4)C(C)=C1C3(C)C)[C@]1(OC(C)=O)CO[C@@H]1C[C@@H]2O` [paclitaxel]: the “apoptosis, single drug” value in [23] was “no effect”.

In the case of `CN(C)C(=O)c1cc2cnc(Nc3ccc(N4CCNCC4)cn3)nc2n1C1CCCC1` [ribociclib], the synergy with paclitaxel entry in data set [1] is “did not exhibit synergy”.
